Assay results published in ChEMBL document CHEMBL1149433, “PABA/NO as an anticancer lead: analogue synthesis, structure revision, solution chemistry, reactivity toward glutathione, and in vitro activity” (J Med Chem, 2006).
Converted amounts (≈) assume the structure as drawn. The source made the active and inactive calls. The calls are words filed in the database; no cut-off is given here.

Legend:
CAKI-1 [1] = experiment: Cytotoxicity against human renal cancer CAKI1 cell line; assay type: functional; conditions: for CC50: read-out: LC50 (the source's name)
Summary of the method: (§1)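 Cells grown 24 h at 37 °C in RPMI 1640 with 5% FBS and 2 mM L-glutamine before dosing. Compounds were diluted from DMSO stocks to 10^-8 to 10^-4 M (five log concentrations) and incubated 48 h. Cells were TCA-fixed and stained with sulforhodamine B, with OD read at 515 nm. GI50, TGI and LC50 come from percent growth versus log concentration curves.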

[2] = Solubility in phosphate buffer at 37 degC; assay type: physicochemical
Summary of the method: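 Maximum solubility was measured in 0.1 M phosphate buffer at pH 7.4 and 37 °C.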

LOX IMVI [3] = experiment: Cytotoxicity against human melanoma cancer LOXIMVI cell line; assay type: functional; summary of the method: as §1
HCT-15 [4] = experiment: Cytotoxicity against human colon cancer HCT15 cell line; assay type: functional; conditions: for CC50: read-out: LC50 (the source's name); summary of the method: as §1
NIH3T3 = experiment: Cytotoxicity against mouse embryonic fibroblast NIH3T3 cell line; assay type: functional, cell-based
OVCAR-3 [5] = experiment: Cytotoxicity against human ovarian cancer OVACAR3 cell line; assay type: functional; conditions: for CC50: read-out: LC50 (the source's name); summary of the method: as §1
CAKI-1 [6] = experiment: Cytotoxicity against human renal cancer CAKI1 cell line at 100 uM; assay type: functional, cell-based; summary of the method: as §1
LOX IMVI [7] = experiment: Cytotoxicity against human melanoma cancer LOXIMVI cell line at 100 uM; assay type: functional, cell-based; summary of the method: as §1
HCT-15 [8] = experiment: Cytotoxicity against human colon cancer HCT15 cell line at 100 uM; assay type: functional, cell-based; summary of the method: as §1
HL-60 = experiment: Inhibition of human myeloid leukemia HL60 cell viability; assay type: functional, cell-based
OVCAR-3 [9] = experiment: Cytotoxicity against human ovarian cancer OVACAR3 cell line at 100 uM; assay type: functional, cell-based; summary of the method: as §1

Structure (SMILES)	GI50 (CAKI-1 [1])	TGI (CAKI-1 [1])	CC50 (CAKI-1 [1])	solubility [2]	LC50 (concentration giving 50% net cell kill) (LOX IMVI [3])	GI50 (HCT-15 [4])	TGI (HCT-15 [4])	CC50 (HCT-15 [4])	IC50 (NIH3T3)	GI50 (OVCAR-3 [5])	TGI (OVCAR-3 [5])	CC50 (OVCAR-3 [5])	Activity (CAKI-1 [6])	Activity (LOX IMVI [7])	Activity (HCT-15 [8])	IC50 (HL-60)	Activity (OVCAR-3 [9])	GI50 (LOX IMVI [3])	TGI (LOX IMVI [3])
CN(C)/[N+]([O-])=N/Oc1cc(Nc2cccc(C(=O)O)c2)c([N+](=O)[O-])cc1[N+](=O)[O-]	2.2 µM	51 µM	> 100 µM	> 2000 µM	60 µM	20 µM	36 µM	68 µM	80 µM	3.9 µM	30 µM	58 µM							
CN(c1cccc(C(=O)O)c1)c1cc(O/N=[N+](\[O-])N(C)C)c([N+](=O)[O-])cc1[N+](=O)[O-]				3000 µM (≈ 1260 µg/mL)					83 µM				inactive	inactive	inactive	11.6 µM	inactive		
CN(C)/[N+]([O-])=N/Oc1cc(Nc2ccc(C(=O)O)cc2)c([N+](=O)[O-])cc1[N+](=O)[O-]				> 3000 µM					73 µM	5.5 µM	9 µM	100 µM				9.1 µM			
CNc1ccc(C(=O)Oc2cc(O/N=[N+](\[O-])N(C)C)c([N+](=O)[O-])cc2[N+](=O)[O-])cc1	1.8 µM	4 µM	8.9 µM	< 2 µM		2 µM	5.3 µM	19 µM	5.6 µM	2.6 µM	6.9 µM	2.6 µM				6.3 µM		1.9 µM	4.4 µM
